Positions of bridges follow the written chain, without caps; N, C: chain ends. Residues, ends and D or L forms follow the SMILES beside them.
Target: Sodium channel protein type 5 subunit alpha (Homo sapiens, UniProt Q14524)
Assay: Inhibition of human Nav1.5 expressed in HEK293 cells assessed as inward peak current by ion-works quattro patch clamp electrophysiology method
Type: cell-based
Procedure, shortened: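 Stable HEK293 line expressing human NaV1.5, recorded by population patch clamp on the IonWorks Quattro.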

Chain of Sodium channel protein type 5 subunit alpha (Q14524 whole entry): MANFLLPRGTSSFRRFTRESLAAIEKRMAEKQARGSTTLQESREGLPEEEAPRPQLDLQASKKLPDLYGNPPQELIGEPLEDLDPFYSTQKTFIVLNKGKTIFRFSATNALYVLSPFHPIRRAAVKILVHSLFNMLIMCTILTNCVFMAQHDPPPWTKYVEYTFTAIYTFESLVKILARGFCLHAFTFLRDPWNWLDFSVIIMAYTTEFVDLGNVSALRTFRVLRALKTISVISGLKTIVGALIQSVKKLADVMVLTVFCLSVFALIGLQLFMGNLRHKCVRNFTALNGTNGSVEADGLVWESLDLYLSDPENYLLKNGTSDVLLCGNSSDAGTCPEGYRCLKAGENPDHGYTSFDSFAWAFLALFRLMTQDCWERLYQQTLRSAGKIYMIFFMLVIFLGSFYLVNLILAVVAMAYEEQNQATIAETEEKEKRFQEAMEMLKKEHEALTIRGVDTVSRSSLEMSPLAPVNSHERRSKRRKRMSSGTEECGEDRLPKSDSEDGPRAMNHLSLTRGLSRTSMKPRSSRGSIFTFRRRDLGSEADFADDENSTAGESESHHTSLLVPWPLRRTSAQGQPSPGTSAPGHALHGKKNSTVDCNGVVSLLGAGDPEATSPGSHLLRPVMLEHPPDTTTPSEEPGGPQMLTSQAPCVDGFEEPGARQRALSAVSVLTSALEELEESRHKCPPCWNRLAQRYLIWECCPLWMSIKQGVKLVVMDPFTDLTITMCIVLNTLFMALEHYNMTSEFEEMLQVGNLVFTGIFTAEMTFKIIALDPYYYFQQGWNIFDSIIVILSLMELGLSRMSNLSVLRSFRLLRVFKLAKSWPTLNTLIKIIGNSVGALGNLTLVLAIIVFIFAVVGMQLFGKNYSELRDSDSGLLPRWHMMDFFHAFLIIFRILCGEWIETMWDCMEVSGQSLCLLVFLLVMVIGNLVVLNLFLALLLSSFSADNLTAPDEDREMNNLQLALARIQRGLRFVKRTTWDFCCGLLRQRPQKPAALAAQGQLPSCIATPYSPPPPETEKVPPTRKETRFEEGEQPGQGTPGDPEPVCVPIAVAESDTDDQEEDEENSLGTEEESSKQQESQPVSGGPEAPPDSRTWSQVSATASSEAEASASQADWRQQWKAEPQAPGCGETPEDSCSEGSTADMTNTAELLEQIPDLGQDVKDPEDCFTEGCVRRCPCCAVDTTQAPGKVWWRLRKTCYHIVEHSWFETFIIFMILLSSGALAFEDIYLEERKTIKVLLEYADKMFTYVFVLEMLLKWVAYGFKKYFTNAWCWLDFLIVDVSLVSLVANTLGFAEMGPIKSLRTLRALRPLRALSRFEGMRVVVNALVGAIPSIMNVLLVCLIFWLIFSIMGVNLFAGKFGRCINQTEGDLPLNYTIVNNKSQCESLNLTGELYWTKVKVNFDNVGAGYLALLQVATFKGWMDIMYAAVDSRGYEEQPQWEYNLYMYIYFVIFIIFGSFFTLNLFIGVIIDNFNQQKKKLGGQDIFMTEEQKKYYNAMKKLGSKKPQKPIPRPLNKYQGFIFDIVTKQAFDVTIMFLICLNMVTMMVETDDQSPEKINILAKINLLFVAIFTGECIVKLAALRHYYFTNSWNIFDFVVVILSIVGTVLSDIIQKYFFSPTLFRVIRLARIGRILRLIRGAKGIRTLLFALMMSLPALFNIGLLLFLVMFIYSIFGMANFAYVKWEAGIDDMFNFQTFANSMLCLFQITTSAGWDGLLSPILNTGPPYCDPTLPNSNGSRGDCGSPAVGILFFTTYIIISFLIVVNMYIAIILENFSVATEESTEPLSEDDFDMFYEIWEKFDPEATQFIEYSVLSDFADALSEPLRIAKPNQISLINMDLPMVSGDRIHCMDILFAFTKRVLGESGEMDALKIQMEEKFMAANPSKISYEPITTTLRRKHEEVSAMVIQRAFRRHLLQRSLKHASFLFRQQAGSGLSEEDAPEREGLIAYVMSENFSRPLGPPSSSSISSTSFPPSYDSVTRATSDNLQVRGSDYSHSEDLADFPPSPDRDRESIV

## CC[C@H](C)[C@@H]1NC(=O)[C@@H]2CSSC[C@@H]3NC(=O)[C@H](C(C)C)NC(=O)[C@H](CC(C)C)NC(=O)[C@H](CC(N)=O)NC(=O)[C@@H]4CCCN4C(=O)[C@H](CCCNC(=N)N)NC(=O)[C@H](CSSC[C@H](NC(=O)[C@H](CC(=O)O)NC(=O)[C@@H](N)CCCNC(=N)N)C(=O)N[C@@H](CC(C)C)C(=O)NCC(=O)N[C@@H](Cc4ccccc4)C(=O)N[C@@H](CCSC)C(=O)N[C@@H](CCCNC(=N)N)C(=O)N[C@@H](CCCCN)C(=O)N2)NC(=O)[C@H](CSSC[C@@H](C(=O)N[C@@H](CCCCN)C(=O)N[C@@H](Cc2ccc(O)cc2)C(=O)N[C@H](C(=O)N[C@@H](Cc2ccccc2)C(N)=O)C(C)C)NC(=O)[C@H](Cc2c[nH]c4ccccc24)NC(=O)[C@H](CCCCN)NC(=O)[C@H](Cc2cnc[nH]2)NC(=O)[C@H]([C@@H](C)O)NC(=O)[C@H](CCCNC(=N)N)NC(=O)[C@H](CO)NC3=O)NC(=O)[C@H](CCCCN)NC(=O)[C@H](CC(=O)O)NC(=O)[C@H](CC(N)=O)NC(=O)[C@H](CC(=O)O)NC(=O)[C@@H]2CCCN2C1=O
  IC50: > 5 µM

## CSCC[C@@H]1NC(=O)[C@H](Cc2ccccc2)NC(=O)CNC(=O)[C@H](CC(C)C)NC(=O)[C@@H](NC(=O)[C@@H](N)CC(=O)O)CSSC[C@@H]2NC(=O)[C@@H]3CSSC[C@@H](C(=O)N[C@@H](CCCCN)C(=O)N[C@@H](Cc4ccc(O)cc4)C(=O)N[C@H](C(=O)N[C@@H](Cc4ccccc4)C(N)=O)C(C)C)NC(=O)[C@H](Cc4c[nH]c5ccccc45)NC(=O)[C@H](CCCCN)NC(=O)[C@H](Cc4cnc[nH]4)NC(=O)[C@H]([C@@H](C)O)NC(=O)[C@H](CCCNC(=N)N)NC(=O)[C@H](CO)NC(=O)[C@H](CSSC[C@H](NC(=O)[C@H](CCCCN)NC(=O)[C@H](CCCNC(=N)N)NC1=O)C(=O)N[C@@H](Cc1ccccn1)C(=O)N1CCC[C@H]1C(=O)N[C@@H](CC(=O)O)C(=O)N[C@@H](CC(N)=O)C(=O)N[C@@H](CC(=O)O)C(=O)N[C@@H](CCCCN)C(=O)N3)NC(=O)[C@H](C(C)C)NC(=O)[C@H](CC(C)C)NC(=O)[C@H](CC(N)=O)NC(=O)[C@@H]1CCCN1C(=O)[C@H](CCCNC(=N)N)NC2=O
  IC50: > 5 µM

## CC[C@H](C)[C@@H]1NC(=O)[C@@H]2CSSC[C@@H]3NC(=O)[C@H](C(C)C)NC(=O)[C@H](CC(C)C)NC(=O)[C@H](CC(N)=O)NC(=O)[C@@H]4CCCN4C(=O)[C@H](CCCNC(=N)N)NC(=O)[C@H](CSSC[C@H](NC(=O)[C@@H](N)CC(=O)O)C(=O)N[C@@H](CC(C)C)C(=O)NCC(=O)N[C@@H](Cc4ccccc4)C(=O)N[C@@H](CCSC)C(=O)N[C@@H](CCCNC(=N)N)C(=O)N[C@@H](CCCCN)C(=O)N2)NC(=O)[C@H](CSSC[C@@H](C(=O)N[C@@H](CCCCN)C(=O)N[C@@H](Cc2ccc(O)cc2)C(=O)N[C@H](C(=O)N[C@@H](Cc2ccccc2)C(N)=O)C(C)C)NC(=O)[C@H](Cc2c[nH]c4ccccc24)NC(=O)[C@H](CCCCN)NC(=O)[C@H](Cc2cnc[nH]2)NC(=O)[C@H]([C@@H](C)O)NC(=O)[C@H](CCCCN)NC(=O)[C@H](CO)NC3=O)NC(=O)[C@H](CCCCN)NC(=O)[C@H](CC(=O)O)NC(=O)[C@H](CC(N)=O)NC(=O)[C@H](CC(=O)O)NC(=O)[C@@H]2CCCN2C1=O (H-DCLGFMRKCIPDNDKCCRPNLVCSKTHKWCKYVF-NH2; disulfide 2-17, 9-23, 16-30)
  IC50: > 5 µM

## CC[C@H](C)[C@@H]1NC(=O)[C@@H]2CSSC[C@@H]3NC(=O)[C@H](C(C)C)NC(=O)[C@H](CC(C)C)NC(=O)[C@H](CC(N)=O)NC(=O)[C@@H]4CCCN4C(=O)[C@H](CCCNC(=N)N)NC(=O)[C@H](CSSC[C@H](NC(=O)[C@@H](N)CC(=O)O)C(=O)N[C@@H](CC(C)C)C(=O)NCC(=O)N[C@@H](CCCNC(=N)N)C(=O)N[C@@H](CCSC)C(=O)N[C@@H](CCCNC(=N)N)C(=O)N[C@@H](CCCCN)C(=O)N2)NC(=O)[C@H](CSSC[C@@H](C(=O)N[C@@H](CCCCN)C(=O)N[C@@H](Cc2ccc(O)cc2)C(=O)N[C@H](C(=O)N[C@@H](Cc2ccccc2)C(N)=O)C(C)C)NC(=O)[C@H](Cc2c[nH]c4ccccc24)NC(=O)[C@H](CCCCN)NC(=O)[C@H](Cc2cnc[nH]2)NC(=O)[C@H]([C@@H](C)O)NC(=O)[C@H](CCCNC(=N)N)NC(=O)[C@H](CO)NC3=O)NC(=O)[C@H](CCCCN)NC(=O)[C@H](CC(=O)O)NC(=O)[C@H](CC(N)=O)NC(=O)[C@H](CC(=O)O)NC(=O)[C@@H]2CCCN2C1=O (H-DCLGRMRKCIPDNDKCCRPNLVCSRTHKWCKYVF-NH2; disulfide 2-17, 9-23, 16-30)
  IC50: > 5 µM

## CC[C@H](C)[C@@H]1NC(=O)[C@@H]2CSSC[C@@H]3NC(=O)[C@H](C(C)C)NC(=O)[C@H](CC(C)C)NC(=O)[C@H](CC(N)=O)NC(=O)[C@@H]4CCCN4C(=O)[C@H](CCCNC(=N)N)NC(=O)[C@H](CSSC[C@H](NC(=O)[C@@H](N)CC(=O)O)C(=O)N[C@@H](CC(C)C)C(=O)NCC(=O)N[C@@H](Cc4ccccc4)C(=O)N[C@@H](CCC(=O)O)C(=O)N[C@@H](CCCNC(=N)N)C(=O)N[C@@H](CCCCN)C(=O)N2)NC(=O)[C@H](CSSC[C@@H](C(=O)N[C@@H](CCCCN)C(=O)N[C@@H](Cc2ccc(O)cc2)C(=O)N[C@H](C(=O)N[C@@H](Cc2ccccc2)C(N)=O)C(C)C)NC(=O)[C@H](Cc2c[nH]c4ccccc24)NC(=O)[C@H](CCCCN)NC(=O)[C@H](Cc2cnc[nH]2)NC(=O)[C@H]([C@@H](C)O)NC(=O)[C@H](CCCNC(=N)N)NC(=O)[C@H](CO)NC3=O)NC(=O)[C@H](CCCCN)NC(=O)[C@H](CC(=O)O)NC(=O)[C@H](CC(N)=O)NC(=O)[C@H](CC(=O)O)NC(=O)[C@@H]2CCCN2C1=O (H-DCLGFERKCIPDNDKCCRPNLVCSRTHKWCKYVF-NH2; disulfide 2-17, 9-23, 16-30)
  IC50: > 5 µM

## CC[C@H](C)[C@@H]1NC(=O)[C@@H]2CSSC[C@@H]3NC(=O)[C@H](C(C)C)NC(=O)[C@H](CC(C)C)NC(=O)[C@H](CC(N)=O)NC(=O)[C@@H]4CCCN4C(=O)[C@H](CCCNC(=N)N)NC(=O)[C@H](CSSC[C@H](NC(=O)[C@@H](N)CC(=O)O)C(=O)N[C@@H](CC(C)C)C(=O)N[C@@H](CCC(=O)O)C(=O)N[C@@H](Cc4ccccc4)C(=O)N[C@@H](CCSC)C(=O)N[C@@H](CCCNC(=N)N)C(=O)N[C@@H](CCCCN)C(=O)N2)NC(=O)[C@H](CSSC[C@@H](C(=O)N[C@@H](CCCCN)C(=O)N[C@@H](Cc2ccc(O)cc2)C(=O)N[C@H](C(=O)N[C@@H](Cc2ccccc2)C(N)=O)C(C)C)NC(=O)[C@H](Cc2c[nH]c4ccccc24)NC(=O)[C@H](CCCCN)NC(=O)[C@H](Cc2cnc[nH]2)NC(=O)[C@H]([C@@H](C)O)NC(=O)[C@H](CCCNC(=N)N)NC(=O)[C@H](CO)NC3=O)NC(=O)[C@H](CCCCN)NC(=O)[C@H](CC(=O)O)NC(=O)[C@H](CC(N)=O)NC(=O)[C@H](CC(=O)O)NC(=O)[C@@H]2CCCN2C1=O (H-DCLEFMRKCIPDNDKCCRPNLVCSRTHKWCKYVF-NH2; disulfide 2-17, 9-23, 16-30)
  IC50: > 5 µM

## CC[C@H](C)[C@@H]1NC(=O)[C@@H]2CSSC[C@@H]3NC(=O)[C@H](C(C)C)NC(=O)[C@H](CC(C)C)NC(=O)[C@H](CC(N)=O)NC(=O)[C@@H]4CCCN4C(=O)[C@H](CCCNC(=N)N)NC(=O)[C@H](CSSC[C@H](NC(=O)[C@@H](N)CC(=O)O)C(=O)N[C@@H](CC(C)C)C(=O)NCC(=O)N[C@@H](Cc4ccccc4)C(=O)N[C@@H](CCSC)C(=O)N[C@@H](CCCNC(=N)N)C(=O)N[C@@H](CCCCN)C(=O)N2)NC(=O)[C@H](CSSC[C@@H](C(=O)N[C@@H](CCCCN)C(=O)N[C@@H](Cc2ccc(O)cc2)C(=O)N[C@H](C(=O)N[C@@H](Cc2ccccc2)C(N)=O)C(C)C)NC(=O)[C@H](Cc2c[nH]c4ccccc24)NC(=O)[C@H](CCCCN)NC(=O)[C@H](Cc2c[nH]cn2)NC(=O)[C@H]([C@@H](C)O)NC(=O)[C@H](CCCNC(=N)N)NC(=O)[C@H](CO)NC3=O)NC(=O)[C@H](CCC(=O)O)NC(=O)[C@H](CC(=O)O)NC(=O)[C@H](CC(N)=O)NC(=O)[C@H](CC(=O)O)NC(=O)[C@@H]2CCCN2C1=O (H-DCLGFMRKCIPDNDECCRPNLVCSRTHKWCKYVF-NH2; disulfide 2-17, 9-23, 16-30)
  IC50: > 5 µM

## CC[C@H](C)[C@@H]1NC(=O)[C@@H]2CSSC[C@@H]3NC(=O)[C@H](C(C)C)NC(=O)[C@H](CC(C)C)NC(=O)[C@H](CC(N)=O)NC(=O)[C@@H]4CCCN4C(=O)[C@H](CCCNC(=N)N)NC(=O)[C@H](CSSC[C@H](NC(=O)[C@@H](N)CC(=O)O)C(=O)N[C@@H](CCCNC(=N)N)C(=O)NCC(=O)N[C@@H](Cc4ccccc4)C(=O)N[C@@H](CCSC)C(=O)N[C@@H](CCCNC(=N)N)C(=O)N[C@@H](CCCCN)C(=O)N2)NC(=O)[C@H](CSSC[C@@H](C(=O)N[C@@H](CCCCN)C(=O)N[C@@H](Cc2ccc(O)cc2)C(=O)N[C@H](C(=O)N[C@@H](Cc2ccccc2)C(N)=O)C(C)C)NC(=O)[C@H](Cc2c[nH]c4ccccc24)NC(=O)[C@H](CCCCN)NC(=O)[C@H](Cc2cnc[nH]2)NC(=O)[C@H]([C@@H](C)O)NC(=O)[C@H](CCCNC(=N)N)NC(=O)[C@H](CO)NC3=O)NC(=O)[C@H](CCCCN)NC(=O)[C@H](CC(=O)O)NC(=O)[C@H](CC(N)=O)NC(=O)[C@H](CC(=O)O)NC(=O)[C@@H]2CCCN2C1=O (H-DCRGFMRKCIPDNDKCCRPNLVCSRTHKWCKYVF-NH2; disulfide 2-17, 9-23, 16-30)
  IC50: > 5 µM

## CSCC[C@@H]1NC(=O)[C@H](Cc2ccccc2)NC(=O)CNC(=O)[C@H](CC(C)C)NC(=O)[C@@H](NC(=O)[C@@H](N)CC(=O)O)CSSC[C@@H]2NC(=O)[C@@H]3CSSC[C@@H](C(=O)N[C@@H](CCCCN)C(=O)N[C@@H](Cc4ccc(O)cc4)C(=O)N[C@H](C(=O)N[C@@H](Cc4ccccc4)C(N)=O)C(C)C)NC(=O)[C@H](Cc4c[nH]c5ccccc45)NC(=O)[C@H](CCCCN)NC(=O)[C@H](Cc4cnc[nH]4)NC(=O)[C@H]([C@@H](C)O)NC(=O)[C@H](CCCNC(=N)N)NC(=O)[C@H](CO)NC(=O)[C@H](CSSC[C@H](NC(=O)[C@H](CCCCN)NC(=O)[C@H](CCCNC(=N)N)NC1=O)C(=O)N[C@@H](Cc1cnc[nH]1)C(=O)N1CCC[C@H]1C(=O)N[C@@H](CC(=O)O)C(=O)N[C@@H](CC(N)=O)C(=O)N[C@@H](CC(=O)O)C(=O)N[C@@H](CCCCN)C(=O)N3)NC(=O)[C@H](C(C)C)NC(=O)[C@H](CC(C)C)NC(=O)[C@H](CC(N)=O)NC(=O)[C@@H]1CCCN1C(=O)[C@H](CCCNC(=N)N)NC2=O (H-DCLGFMRKCHPDNDKCCRPNLVCSRTHKWCKYVF-NH2; disulfide 2-17, 9-23, 16-30)
  IC50: > 5 µM

From ChEMBL document CHEMBL3797186, “Single Residue Substitutions That Confer Voltage-Gated Sodium Ion Channel Subtype Selectivity in the NaV1.7 Inhibitory Peptide GpTx-1” (J Med Chem, 2016)
